This is an account of results in ChEMBL document CHEMBL1158585, “Oploxynes A and B, polyacetylenes from the stems of Oplopanax elatus” (J Nat Prod, 2010).

Structures are written as SMILES. The source made the active and inactive calls. The rule behind the calls is not given here.

Assay [1] deals with RAW264.7. In words: Cytotoxicity in mouse RAW264.7 cells. It is filed as cell-based.
Assay [2] concerns RAW264.7. In words: Antiinflammatory activity in lipopolysaccharide-induced mouse RAW264.7 cells assessed as inhibition of prostaglandin E2 production after 20 to 24 hrs. It is filed as functional, cell-based. The method in brief: (§1)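 PGE₂ made from endogenous arachidonic acid was measured with a commercial PGE₂ parameter assay kit, following the manufacturer's protocol.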
The test system of assay [3] is RAW264.7. In words: Antiinflammatory activity in lipopolysaccharide-induced mouse RAW264.7 cells assessed as inhibition of nitric oxide production after 20 to 24 hrs by Griess method. It is filed as functional, cell-based. Put shortly:
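RAW264.7 cells seeded at 1 × 10⁵ cells/well and left 6 h to attach, then given phenol red-free medium with 1 µg/mL E. coli LPS (strain 055:B5), with or without compound, for 20-24 h. Compounds were serially diluted. Supernatant nitrite read by Griess reagent, absorbance at 540 nm, against a NaNO₂ standard curve. Control got 0.5% (v/v) DMSO. Triplicate wells.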

The test system of assay [4] is RAW264.7. The experiment in a line: Antiinflammatory activity in lipopolysaccharide-induced mouse RAW264.7 cells assessed as inhibition of prostaglandin E2 production at 8 uM after 24 hrs. It is filed as functional, cell-based. Put shortly:
as §1

Assay [5] concerns RAW264.7. In words: Antiinflammatory activity in lipopolysaccharide-induced mouse RAW264.7 cells assessed as inhibition of nitric oxide production at 8 uM after 24 hrs by Griess method. It is filed as functional, cell-based. The method in brief:
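RAW264.7 cells seeded at 1 × 10⁵ cells/well and left 6 h to attach, then exposed to compound at 8 µM for 24 h in phenol red-free medium with 1 µg/mL E. coli LPS (strain 055:B5). Supernatant nitrite read by Griess reagent at 540 nm against a NaNO₂ standard curve. Control got 0.5% (v/v) DMSO. Triplicate wells.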

As for `C=CC(O)C#CC#C[C@@H](O)/C=C\CCCCCCC` (mixture of isomers), the half-inhibitory concentration (IC50) is 3770 nM in assay [1], 1540 nM in assay [2] and 1280 nM in assay [3].
Regarding `CCCCCCC/C=C\[C@H](O)C#CC#C[C@@H](O)CC` [OPLOPANDIOL], the inhibition result in assay [4] and in assay [5] was “Active” throughout. For the same compound, the half-maximal inhibitory concentration (IC50) in assay [1] is > 40000 nM; in assay [2], 2990 nM; in assay [3], 2720 nM.
Regarding `CCCCCCC[C@@H]1O[C@@H]1[C@H](O)C#CC#C[C@@H](O)CC` [OPLOXYNE A], the inhibition entry in assay [4] and in assay [5] was “Active” in each case. For the same compound, the concentration for half-maximal inhibition (IC50) in assay [1] is > 40000 nM; in assay [2] it was 3080 nM; in assay [3] it was 1980 nM.
In the case of `CCCCCCC[C@@H](OC)[C@H](O)[C@H](O)C#CC#C[C@@H](O)CC` [OPLOXYNE B], the IC50 in assay [1], in assay [2] and in assay [3] was > 40000 nM each time.
